# According to article PMC4618637 (Pharmacology Research & Perspectives, 2015):
# Read-outs that look alike come from different tables or passages of the source.
# Tests used:
# [1] = format: in vivo; conditions: human ileal effluent 4 h after 5 g TU-100 oral
# In short: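 Subjects were 10 ileostomy patients (2 male, 8 female), with stoma made at least 2 weeks prior and normal small intestine by enteroscopy. Those given kampo medicine within 4 weeks were excluded. A new bag was fitted, then 5 g TU-100 drug product (0.42 g drug substance) was taken, followed by an unrestricted breakfast. Effluent was collected at 4 h and frozen at −80°C. Liquid–liquid extraction used pH 5.0 ammonium acetate/PEG, methanol and internal standard, with or without β-glucuronidase (final 0.1 U/μL, 37°C), before LC-MS/MS. Results were expressed as % of ingested amount.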
# [2] = format: in vivo, rat; conditions: for Effect of β-glucuronidase treatment on blood concentrations: rat blood, data not shown
# In short: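 Male Sprague Dawley rats (7 weeks, 274.2–317.7 g) were fasted 16 h and had jugular vein catheters placed 2 days earlier. Single oral TU-100 drug substance was given at 0.3 g/kg with 2.4 g/kg maltose (n = 5), or 0.9 g/kg with 7.2 g/kg maltose for 6G/6S. Plasma was taken at 0.083–24 h and analysed by LC-MS/MS after acetonitrile/methanol precipitation with internal standard. Cmax observed; AUC0–last; t1/2 = ln2/ke.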
# [3] = Recovery of TU-100 ingredients in small intestinal luminal contents; format: in vivo, rat; conditions: for Effect of β-glucuronidase treatment on luminal amounts: rat small intestinal contents
# In short: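 Fasted male Sprague Dawley rats (n = 3 per time) were killed 0.083–4 h after oral TU-100 with maltose. The small intestine was ligated into quarters (sites 1–4, oral to anal), and contents were collected with cold water to 10 mL and stored at −80°C. Aliquots, with or without β-glucuronidase (final 0.1 U/μL, pH 6.0, 37°C), were mixed with HBSS/30% acetonitrile and internal standard, then analysed by LC-MS/MS. Amount per site was expressed as % of dosed ingredient; mean ± SD.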
# [4] = Portal blood pharmacokinetics of TU-100 ingredients after single oral TU-100; format: in vivo, rat
# In short: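 Purchased male Sprague Dawley rats with hepatic portal vein catheters were fasted 16 h. They received oral TU-100 drug substance at 0.3 g/kg plus 2.4 g/kg maltose (n = 5). Portal plasma was sampled at 0.083, 0.25, 0.5, 1, 2, 4, 8 and 24 h and stored at −80°C. Samples were protein-precipitated with internal standard, optionally treated with β-glucuronidase (final 0.1 U/μL, pH 6.0, 37°C), then run on LC-MS/MS. Cmax and tmax were observed; AUC0–last was taken to the last detected time; values mean ± SD.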
# [5] = isotope-labeled 6S administered orally; ref Asami et al. [2010]; cited from earlier work
# [6] = male, Sprague Dawley, rat, plasma from peripheral blood, po, 0.9 g/kg
# [7] = male, Sprague Dawley, rat, plasma from portal blood, po, 0.3 g/kg
# [8] = all sites, all rats, all time points, data not shown
# [9] = male, Sprague Dawley, rat, plasma from peripheral blood, po, 0.3 g/kg
# [10] = site 3 and 4, at 30 min and 1 h (Fig. 2)
# [11] = site 4, at 2 h and 4 h (Fig. 2)
# [12] = rat peripheral blood, oral TU-100 0.3 g/kg, untreated, mean ± SD, n = 5
compound,measurement,setting,value
"CCCCCCCCC/C=C/C(=O)CCc1ccc(O)c(OC)c1 [10S, [10]-shogaol]","% of ingested TU-100, Max",[1]; β-glucuronidase treatment +,3.5%
same,"% of ingested TU-100, Median",[1]; β-glucuronidase treatment +,0.8%
same,"% of ingested TU-100, Median",[1]; β-glucuronidase treatment −,B.L.Q
"CCCCC[C@H](O)CC(=O)CCc1ccc(O)c(OC)c1 [6G, [6]-gingerol]",AUC,[2]; [6],0.974 ± 0.839 ng·h/mL
same,AUC(0-t),[2]; [6],0.974 ± 0.839 ng·h/mL
same,Cmax,[2]; [6],0.676 ± 0.479 ng/mL
same,Tmax,[2]; [6],0.466 ± 0.857 h
same,6G in luminal contents as % of the ingested amount,"[3]; all sites, at 30 min (Fig. 3)",below 2%
same,Unconjugated 6G in luminal contents as % of the ingested amount,"[3]; sites 3 and/or 4, after 1 h (Fig. 3)",2–3%
same,AUC,[4]; [7],59.7 ± 40.4 ng·h/mL
same,AUC(0-t),[4]; [7],59.7 ± 40.4 ng·h/mL
same,Cmax,[4]; [7],38.3 ± 31.8 ng/mL
same,Tmax,[4]; [7],1.31 ± 1.8 h
same,half-life,[4]; [7],1.79 h
same,Peak concentration of 6G and its conjugates relative to that of HAS,[4]; rat portal blood,about one-fifth
same,"% of ingested TU-100, Median",[1]; β-glucuronidase treatment −,B.L.Q
"C/C=C/C=C/C=C\CC/C=C/C=C/C(=O)NCC(C)C [GS, γ-sanshool]","% of ingested TU-100, Max",[1]; β-glucuronidase treatment −,68.1%
same,"% of ingested TU-100, Median",[1]; β-glucuronidase treatment −,4.1%
"C/C=C/C=C/C=C/CC/C=C/C(=O)NCC(C)(C)O [HBS, hydroxy-β-sanshool]",Effect of β-glucuronidase treatment on blood concentrations,[2],no effect
same,Level in luminal contents as % of the ingested amount,[3]; [8],< 1%
same,Level in small intestinal luminal contents,[3]; [8],below 10 μg/site
same,"% of ingested TU-100, Median",[1]; β-glucuronidase treatment −,B.L.Q
"CC(C)=CCC[C@](C)(O[C@@H]1O[C@H](CO[C@@H]2O[C@H](CO)[C@@H](O)[C@H](O)[C@H]2O)[C@@H](O)[C@H](O)[C@H]1O)[C@H]1CC[C@]2(C)[C@@H]1[C@H](O)C[C@@H]1[C@@]3(C)CC[C@H](O[C@@H]4O[C@H](CO)[C@@H](O)[C@H](O)[C@H]4O[C@@H]4O[C@H](CO)[C@@H](O)[C@H](O)[C@H]4O)C(C)(C)[C@@H]3CC[C@]12C [Rb1, ginsenoside Rb1]",Tmax,"[2]; male, Sprague Dawley, rat, plasma (peripheral and portal blood), oral, 0.3 g/kg",~4 h
same,AUC,[2]; [9],34.3 ± 12 ng·h/mL
same,AUC(0-t),[2]; [9],34.3 ± 12 ng·h/mL
same,Cmax,[2]; [9],2.12 ± 0.759 ng/mL
same,Tmax,[2]; [9],4.8 ± 1.79 h
same,Effect of β-glucuronidase treatment on blood concentrations,[2],no effect
same,Effect of β-glucuronidase treatment on luminal amounts,[3],did not have a significant effect
same,Level in luminal contents as % of the ingested amount,[3]; [10],around 10%
same,Level in luminal contents as % of the ingested amount,[3]; [11],~50%
same,AUC,[4]; [7],28.7 ± 6.29 ng·h/mL
same,AUC(0-t),[4]; [7],28.7 ± 6.29 ng·h/mL
same,Cmax,[4]; [7],2.1 ± 1.13 ng/mL
same,Tmax,[4]; [7],6 ± 2.31 h
same,"% of ingested TU-100, Max",[1]; β-glucuronidase treatment −,77.5%
same,"% of ingested TU-100, Median",[1]; β-glucuronidase treatment −,59.1%
"CC(C)=CCC[C@](C)(O[C@@H]1O[C@H](CO)[C@@H](O)[C@H](O)[C@H]1O)[C@H]1CC[C@]2(C)[C@@H]1[C@H](O)C[C@@H]1[C@@]3(C)CC[C@H](O)C(C)(C)[C@@H]3[C@@H](O[C@@H]3O[C@H](CO)[C@@H](O)[C@H](O)[C@H]3O)C[C@]12C [Rg1, ginsenoside Rg1]",Blood concentrations,[2]; rat blood after oral TU-100,too low to obtain reliable data
same,Effect of β-glucuronidase treatment on luminal amounts,[3],did not have a significant effect
same,Level in luminal contents as % of the ingested amount,[3]; [10],around 10%
same,Level in luminal contents as % of the ingested amount,[3]; [11],~30%
same,"% of ingested TU-100, Max",[1]; β-glucuronidase treatment −,114.0%
same,"% of ingested TU-100, Median",[1]; β-glucuronidase treatment −,91.5%
"C/C=C/C=C/C=C\CC/C=C/C(=O)NCC(C)(C)O [HAS, hydroxy-α-sanshool]",Effect of β-glucuronidase treatment on blood concentrations,[2],no effect
same,AUCall,[2]; [12],951 ± 264 ng·h/mL
same,AUClast,[2]; [12],951 ± 264 ng·h/mL
same,Cmax,[2]; [12],778 ± 276 ng/mL
same,Tmax,[2]; [12],0.283 ± 0.209 h
same,t1/2,[2]; [12],3.01 ± 2.90 h
same,Time for blood concentration to reach almost 0,[2]; rat portal and peripheral blood,≤ 5 h
same,Level in luminal contents as % of the ingested amount,[3]; [8],< 1%
same,Level in small intestinal luminal contents,[3]; [8],below 10 μg/site
same,"% of ingested TU-100, Max",[1]; β-glucuronidase treatment −,0.4%
same,"% of ingested TU-100, Median",[1]; β-glucuronidase treatment −,B.L.Q
"CCCCCCCCC[C@H](O)CC(=O)CCc1ccc(O)c(OC)c1 [10G, [10]-gingerol]","% of ingested TU-100, Max",[1]; β-glucuronidase treatment +,9.1%
same,"% of ingested TU-100, Median",[1]; β-glucuronidase treatment +,4.3%
same,"% of ingested TU-100, Median",[1]; β-glucuronidase treatment −,B.L.Q
"CCCCC/C=C/C(=O)CCc1ccc(O)c(OC)c1 [6S, [6]-shogaol]",Presence of 6S and its conjugates in luminal contents,"[3]; all sites, all rats, all time points (Fig. 3)",virtually absent
same,Portal blood levels of 6S and its conjugates relative to 6G/6G conjugates,[4]; rat portal blood,approximately one tenth
same,Concentrations of 6S and its conjugates in the portal blood,[4]; rat portal blood after oral TU-100,below 20 ng/mL
same,Isotope labels recovered in the urine,[5],about 90%
same,"% of ingested TU-100, Max",[1]; β-glucuronidase treatment +,0.8%
same,"% of ingested TU-100, Median",[1]; β-glucuronidase treatment +,0.4%
same,"% of ingested TU-100, Median",[1]; β-glucuronidase treatment −,B.L.Q
